{"source": "ChEMBL document CHEMBL3588793", "about": "“Small molecule inhibitors of HIVgp41 N-heptad repeat trimer formation” (Bioorg Med Chem Lett, 2015)", "key": {"HL2/3": {"system": "HL2/3", "assay": "Inhibition of HIV gp41 activity assessed as inhibition of TZM-bl and HL2/3 cell fusion at 100 uM after 6 hrs by luciferase reporter assay", "type": "cell-based", "details": "Human immunodeficiency virus", "procedure,_shortened": "(§1)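 TZM-bl target cells (2.5×10^4/well) were seeded; 24 h later HL2/3 effector cells (5.0×10^4/well, […]) were added together with compound diluted in DMSO to a final 100 µM. After 6 h, Tat-driven LTR-luciferase luminescence (fusion) and cell viability were read in a combined reporter/viability kit. Six replicates; ANOVA with Tukey post hoc test against untreated co-culture.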"}, "[1]": {"assay": "Inhibition of HIVgp41 activity assessed as inhibition of TZM-bl and HL2/3 cell fusion after 6 hrs by luciferase reporter assay", "type": "cell-based", "details": "Human immunodeficiency virus 1, HL2/3, 6 h", "procedure,_shortened": "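Dose-response runs of the TZM-bl/HL2/3 co-culture luciferase fusion assay over a range of concentrations. Viability signal was scaled to the maximal signal (fraction of maximal proliferation). Each well's fusion luminescence was divided by that fraction, background was subtracted, and values were normalized to fraction of maximal effect. IC50 was taken from curve fitting.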"}, "[2]": {"system": "Human immunodeficiency virus", "assay": "Inhibition of HIVgp41 activity assessed as fluorescence intensity at 800 uM by FRET assay relative to 40 uM bithionol"}, "[3]": {"assay": "Cytotoxicity against human TZM-bl cells at 100 uM", "type": "cell-based", "procedure,_shortened": "as §1"}, "[4]": {"assay": "Cytotoxicity against human HL2/3 cells at 100 uM", "type": "cell-based", "details": "hl2/3, 100 µM", "procedure,_shortened": "as §1"}}, "note": "Activity calls are given as the source filed them. No cut-off for these calls is given here.", "data": [{"smiles": "CCn1c(SCC(=O)N/N=C/c2cccc(Oc3ccccc3)c2)nnc1-c1ccc(OC)cc1", "values": [{"measurement": "Activity", "setting": "HL2/3", "result": "Active"}, {"measurement": "IC50", "setting": "[1]", "result": 56.7, "unit": "µM"}, {"measurement": "Activity", "setting": "[2]", "result": "inactive"}, {"measurement": "Activity", "setting": "[3]", "result": "Non-toxic"}, {"measurement": "Activity", "setting": "[4]", "result": "Non-toxic"}]}, {"smiles": "COc1ccc(-c2cc(C(=O)NCc3ccc(Cl)cc3)n[nH]2)cc1S(=O)(=O)N1CCOCC1", "values": [{"measurement": "Activity", "setting": "HL2/3", "result": "Active"}, {"measurement": "IC50", "setting": "[1]", "result": 58.6, "unit": "µM"}, {"measurement": "Activity", "setting": "[2]", "result": "inactive"}, {"measurement": "Activity", "setting": "[3]", "result": "Non-toxic"}, {"measurement": "Activity", "setting": "[4]", "result": "Non-toxic"}]}]}
